# How the values were obtained:
# Type in all cases: toxicity, cell-based
# [1] = tested on: Fibroblast; assay: Multiplex assay against human fibroblast
# Method in brief: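 Live cells were stained at seeding with Hoechst33342, BioTracker Green Microtubule Cytoskeleton Dye, MitoTracker Red and Annexin V Alexa Fluor 680, then imaged on a CQ1 microscope at 37°C and 5% CO2 after compound addition. CellPathfinder machine-learning gating split cells into Hoechst high-intensity objects or normal cells. Normal cells were split into healthy, pyknosed or fragmented nuclei, and pyknosed cells into mitotic or apoptotic. Tubulin, mitochondrial-mass and membrane-permeability phenotypes are per cents of healthy-nucleus cells.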
# [2] = tested on: U2OS; assay: Incucyte cell viability with U2OS; conditions: human, 10 µM, compound concentration 10 uM; further: filed as whole numbers so only -1 and 0 and 1 occur
# [3] = tested on: HEK-293T; assay: Incucyte cell viability with HEK293T; conditions: human, 10 µM, compound concentration 10 uM; further: filed as whole numbers so only -1 and 0 and 1 occur
# [4] = 12 h, 1 µM, compound concentration 1 uM, replicate 1
# [5] = 12 h, 1 µM, compound concentration 1 uM, replicate 2
# [6] = 12 h, 10 µM, compound concentration 10 uM, replicate 1
# [7] = 12 h, 10 µM, compound concentration 10 uM, replicate 2
# [8] = 24 h, 1 µM, compound concentration 1 uM, replicate 1
# [9] = 24 h, 1 µM, compound concentration 1 uM, replicate 2
# [10] = 24 h, 10 µM, compound concentration 10 uM, replicate 1
# [11] = 24 h, 10 µM, compound concentration 10 uM, replicate 2
# [12] = 48 h, 1 µM, compound concentration 1 uM, replicate 1
# [13] = 48 h, 1 µM, compound concentration 1 uM, replicate 2
# [14] = 48 h, 10 µM, compound concentration 10 uM, replicate 1
# [15] = 48 h, 10 µM, compound concentration 10 uM, replicate 2
# [16] = 6 h, replicate number 1, timepoint 6 hours
# [17] = 12 h, replicate number 1, timepoint 12 hours
# [18] = 18 h, replicate number 1, timepoint 18 hours
# [19] = 24 h, replicate number 1, timepoint 24 hours
compound,measurement,setting,value
Oc1cccc(-c2nc(N3CCOCC3)c3oc4ncccc4c3n2)c1 [PI-103],Population Apoptotic (%),[1]; [4],64%
same,Population Fragmented Nuclei (%),[1]; [4],32%
same,Population Healthy Nuclei (%),[1]; [4],39%
same,Population Hoechst High Intensity Objects (%),[1]; [4],12%
same,Population Membrane Permeable-Phenotype (%),[1]; [4],14%
same,Population Mitochondria Different-Phenotype (%),[1]; [4],1%
same,Population Mitotic Cells (%),[1]; [4],36%
same,Population Normal (%),[1]; [4],87%
same,Population Pyknosed Nuclei (%),[1]; [4],28%
same,Population Tubulin-Different-Phenotype (%),[1]; [4],17%
same,Total Cell Count,[1]; [4],199
same,Population Apoptotic (%),[1]; [5],47%
same,Population Fragmented Nuclei (%),[1]; [5],10%
same,Population Healthy Nuclei (%),[1]; [5],63%
same,Population Hoechst High Intensity Objects (%),[1]; [5],5%
same,Population Membrane Permeable-Phenotype (%),[1]; [5],2%
same,Population Mitochondria Different-Phenotype (%),[1]; [5],7%
same,Population Mitotic Cells (%),[1]; [5],52%
same,Population Normal (%),[1]; [5],94%
same,Population Pyknosed Nuclei (%),[1]; [5],26%
same,Population Tubulin-Different-Phenotype (%),[1]; [5],0%
same,Total Cell Count,[1]; [5],73
same,Population Apoptotic (%),[1]; [6],70%
same,Population Fragmented Nuclei (%),[1]; [6],34%
same,Population Healthy Nuclei (%),[1]; [6],34%
same,Population Hoechst High Intensity Objects (%),[1]; [6],23%
same,Population Membrane Permeable-Phenotype (%),[1]; [6],33%
same,Population Mitochondria Different-Phenotype (%),[1]; [6],16%
same,Population Mitotic Cells (%),[1]; [6],29%
same,Population Normal (%),[1]; [6],76%
same,Population Pyknosed Nuclei (%),[1]; [6],30%
same,Population Tubulin-Different-Phenotype (%),[1]; [6],77%
same,Total Cell Count,[1]; [6],135
same,Population Apoptotic (%),[1]; [7],36%
same,Population Fragmented Nuclei (%),[1]; [7],18%
same,Population Healthy Nuclei (%),[1]; [7],39%
same,Population Hoechst High Intensity Objects (%),[1]; [7],5%
same,Population Mitochondria Different-Phenotype (%),[1]; [7],59%
same,Population Mitotic Cells (%),[1]; [7],63%
same,Population Normal (%),[1]; [7],94%
same,Population Pyknosed Nuclei (%),[1]; [7],41%
same,Population Tubulin-Different-Phenotype (%),[1]; [7],83%
same,Total Cell Count,[1]; [7],69
same,Population Apoptotic (%),[1]; [8],64%
same,Population Fragmented Nuclei (%),[1]; [8],30%
same,Population Healthy Nuclei (%),[1]; [8],46%
same,Population Hoechst High Intensity Objects (%),[1]; [8],14%
same,Population Membrane Permeable-Phenotype (%),[1]; [8],18%
same,Population Mitochondria Different-Phenotype (%),[1]; [8],5%
same,Population Mitotic Cells (%),[1]; [8],35%
same,Population Normal (%),[1]; [8],85%
same,Population Pyknosed Nuclei (%),[1]; [8],22%
same,Population Tubulin-Different-Phenotype (%),[1]; [8],30%
same,Total Cell Count,[1]; [8],189
same,Population Apoptotic (%),[1]; [9],75%
same,Population Fragmented Nuclei (%),[1]; [9],14%
same,Population Healthy Nuclei (%),[1]; [9],69%
same,Population Hoechst High Intensity Objects (%),[1]; [9],6%
same,Population Membrane Permeable-Phenotype (%),[1]; [9],3%
same,Population Mitochondria Different-Phenotype (%),[1]; [9],3%
same,Population Mitotic Cells (%),[1]; [9],25%
same,Population Normal (%),[1]; [9],93%
same,Population Pyknosed Nuclei (%),[1]; [9],16%
same,Population Tubulin-Different-Phenotype (%),[1]; [9],1%
same,Total Cell Count,[1]; [9],73
same,Population Apoptotic (%),[1]; [10],66%
same,Population Fragmented Nuclei (%),[1]; [10],32%
same,Population Healthy Nuclei (%),[1]; [10],32%
same,Population Hoechst High Intensity Objects (%),[1]; [10],32%
same,Population Membrane Permeable-Phenotype (%),[1]; [10],37%
same,Population Mitochondria Different-Phenotype (%),[1]; [10],12%
same,Population Mitotic Cells (%),[1]; [10],33%
same,Population Normal (%),[1]; [10],67%
same,Population Pyknosed Nuclei (%),[1]; [10],36%
same,Population Tubulin-Different-Phenotype (%),[1]; [10],70%
same,Total Cell Count,[1]; [10],111
same,Population Apoptotic (%),[1]; [11],50%
same,Population Fragmented Nuclei (%),[1]; [11],28%
same,Population Healthy Nuclei (%),[1]; [11],24%
same,Population Hoechst High Intensity Objects (%),[1]; [11],4%
same,Population Membrane Permeable-Phenotype (%),[1]; [11],44%
same,Population Mitochondria Different-Phenotype (%),[1]; [11],75%
same,Population Mitotic Cells (%),[1]; [11],49%
same,Population Normal (%),[1]; [11],95%
same,Population Pyknosed Nuclei (%),[1]; [11],47%
same,Population Tubulin-Different-Phenotype (%),[1]; [11],89%
same,Total Cell Count,[1]; [11],80
same,Population Apoptotic (%),[1]; [12],33%
same,Population Fragmented Nuclei (%),[1]; [12],33%
same,Population Healthy Nuclei (%),[1]; [12],53%
same,Population Membrane Permeable-Phenotype (%),[1]; [12],20%
same,Population Mitochondria Different-Phenotype (%),[1]; [12],5%
same,Population Mitotic Cells (%),[1]; [12],66%
same,Population Pyknosed Nuclei (%),[1]; [12],12%
same,Population Tubulin-Different-Phenotype (%),[1]; [12],22%
same,Total Cell Count,[1]; [12],163
same,Population Apoptotic (%),[1]; [13],60%
same,Population Fragmented Nuclei (%),[1]; [13],32%
same,Population Healthy Nuclei (%),[1]; [13],62%
same,Population Hoechst High Intensity Objects (%),[1]; [13],14%
same,Population Membrane Permeable-Phenotype (%),[1]; [13],34%
same,Population Mitochondria Different-Phenotype (%),[1]; [13],8%
same,Population Mitotic Cells (%),[1]; [13],40%
same,Population Normal (%),[1]; [13],85%
same,Population Pyknosed Nuclei (%),[1]; [13],4%
same,Population Tubulin-Different-Phenotype (%),[1]; [13],47%
same,Total Cell Count,[1]; [13],129
same,Population Apoptotic (%),[1]; [14],46%
same,Population Fragmented Nuclei (%),[1]; [14],35%
same,Population Healthy Nuclei (%),[1]; [14],43%
same,Population Hoechst High Intensity Objects (%),[1]; [14],33%
same,Population Membrane Permeable-Phenotype (%),[1]; [14],34%
same,Population Mitochondria Different-Phenotype (%),[1]; [14],12%
same,Population Mitotic Cells (%),[1]; [14],53%
same,Population Normal (%),[1]; [14],66%
same,Population Pyknosed Nuclei (%),[1]; [14],20%
same,Population Tubulin-Different-Phenotype (%),[1]; [14],68%
same,Total Cell Count,[1]; [14],110
same,Population Apoptotic (%),[1]; [15],78%
same,Population Fragmented Nuclei (%),[1]; [15],36%
same,Population Healthy Nuclei (%),[1]; [15],42%
same,Population Hoechst High Intensity Objects (%),[1]; [15],40%
same,Population Membrane Permeable-Phenotype (%),[1]; [15],20%
same,Population Mitochondria Different-Phenotype (%),[1]; [15],24%
same,Population Mitotic Cells (%),[1]; [15],21%
same,Population Normal (%),[1]; [15],59%
same,Population Tubulin-Different-Phenotype (%),[1]; [15],58%
same,Total Cell Count,[1]; [15],114
same,Growth Rate,"[2]; 0 h, replicate number 1, timepoint 0 hours",0
same,Growth Rate,[2]; [16],1
same,Growth Rate,[2]; [17],1
same,Growth Rate,[2]; [18],0
same,Growth Rate,"[2]; 18 h, replicate number 2, timepoint 18 hours",1
same,Growth Rate,[2]; [19],0
same,Growth Rate,"[2]; 24 h, replicate number 2, timepoint 24 hours",1
same,Growth Rate,[3]; [16],0
same,Growth Rate,[3]; [17],0
same,Growth Rate,[3]; [18],0
same,Growth Rate,[3]; [19],0
